Data taken from ChEMBL document CHEMBL2424553, “Synthesis, molecular docking and kinetic properties of β-hydroxy-β-phenylpropionyl-hydroxamic acids as Helicobacter pylori urease inhibitors” (Eur J Med Chem, 2013).

Assays:
[1] = biological target: T1, Urease subunit alpha/Urease subunit beta (Helicobacter pylori (strain ATCC 700392 / 26695) (Campylobacterpylori), UniProt P69996); experiment: Inhibition of urease extracted from Helicobacter pylori ATCC 43504 assessed as ammonia production preincubated for 1.5 hrs by indophenol-based method
In short: (§1)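 H. pylori ATCC 43504 grown 24 h at 37 °C in Brucella broth with 10% heat-inactivated horse serum under microaerobic gas (5% O2, 10% CO2, 85% N2). Cells pelleted (5000 g, 4 °C) and washed twice in PBS pH 7.4 to prepare urease. Enzyme pre-incubated with test compound 1.5 h at room temperature. Ammonia measured by the indophenol method. Run in triplicate.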

[2] = biological target: T1, Urease subunit alpha/Urease subunit beta; experiment: Inhibition of urease in Helicobacter pylori ATCC 43504 intact cell assessed as ammonia production preincubated for 1.5 hrs by indophenol-based method
In short: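 H. pylori grown 24 h at 37 °C in Brucella broth with 10% heat-inactivated horse serum, microaerobic (5% O₂, 10% CO₂, 85% N₂); cells pelleted (5000 g, 4 °C), PBS-washed (pH 7.4), suspended at 4.0 × 10⁷ CFU/mL. Suspension with test compound preincubated 1.5 h at room temperature; ammonia measured by Weatherburn indophenol method.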

[3] = biological target: T2, Urease subunit alpha/Urease subunit beta (Helicobacter pylori (strain ATCC 700392 / 26695) (Campylobacterpylori)) (UniProt P69996+P14916); experiment: Ratio of IC50 for urease in Helicobacter pylori ATCC 43504 intact cell to IC50 for urease extracted from Helicobacter pylori ATCC 43504
[4] = biological target: T2, Urease subunit alpha/Urease subunit beta (Helicobacter pylori (strain ATCC 700392 / 26695) (Campylobacterpylori)); experiment: Potency index, ratio of AHA IC50 to compound IC50 for Helicobacter pylori ATCC 43504 urease
[5] = biological target: T1, Urease subunit alpha/Urease subunit beta; experiment: Mixed-type competitive inhibition of Helicobacter pylori ATCC 43504 urease using urea as substrate by Lineweaver-burk plot analysis
[6] = biological target: T1, Urease subunit alpha/Urease subunit beta; experiment: Inhibition of Helicobacter pylori urease; in short: as §1

T2 sequence (P14916 whole entry, looked up): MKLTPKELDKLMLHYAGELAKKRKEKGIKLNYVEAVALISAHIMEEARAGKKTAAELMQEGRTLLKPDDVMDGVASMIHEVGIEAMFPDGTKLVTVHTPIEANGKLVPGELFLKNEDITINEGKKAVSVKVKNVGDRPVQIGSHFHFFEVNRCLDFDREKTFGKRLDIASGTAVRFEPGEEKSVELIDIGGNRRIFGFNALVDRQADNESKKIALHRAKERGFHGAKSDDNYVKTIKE
T2 sequence (P69996 whole entry, looked up): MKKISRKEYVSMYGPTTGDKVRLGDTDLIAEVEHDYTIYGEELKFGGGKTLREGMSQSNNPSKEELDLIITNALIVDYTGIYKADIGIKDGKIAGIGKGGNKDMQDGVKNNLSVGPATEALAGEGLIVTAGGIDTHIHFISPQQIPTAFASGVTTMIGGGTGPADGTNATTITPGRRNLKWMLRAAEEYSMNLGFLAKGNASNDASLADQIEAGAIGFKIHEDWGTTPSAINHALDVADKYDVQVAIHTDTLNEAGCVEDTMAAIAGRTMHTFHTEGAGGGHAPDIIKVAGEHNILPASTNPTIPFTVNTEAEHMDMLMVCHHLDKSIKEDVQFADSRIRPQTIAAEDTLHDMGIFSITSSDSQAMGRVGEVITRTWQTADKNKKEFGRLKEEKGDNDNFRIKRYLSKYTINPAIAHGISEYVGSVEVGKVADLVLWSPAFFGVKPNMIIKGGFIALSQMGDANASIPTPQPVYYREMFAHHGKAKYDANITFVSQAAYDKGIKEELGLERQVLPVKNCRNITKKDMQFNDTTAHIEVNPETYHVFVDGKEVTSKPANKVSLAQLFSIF
T1 sequence (P69996 whole entry): as the sequence (P69996 whole entry, looked up) above
T1 sequence (P14916 whole entry, further chain): as the sequence (P14916 whole entry, looked up) above

SMILES	IC50 [1] [µM]	IC50 [2] [µM]	Ratio IC50 [3]	further results
CN(C)c1ccc(C(=O)NO)cc1	77.9	–	–	–
O=C(CC(O)c1ccccc1)NO (racemic)	15.6	–	–	–
COc1ccccc1C(O)CC(=O)NO (racemic)	38.5	–	–	–
O=C(CC(O)c1ccccc1Cl)NO (racemic)	1.19	9.21	3	–
O=C(CC(O)c1ccccc1F)NO (racemic)	5.6	–	–	–
O=C(CC(O)c1cccc(O)c1)NO (racemic)	131	–	–	–
COc1cccc(C(O)CC(=O)NO)c1 (racemic)	23.2	–	–	–
O=C(CC(O)c1cccc(Cl)c1)NO (racemic)	0.083	0.36	–	Ratio IC50 [4]: 330; Ki [5]: 0.014 µM
O=C(CC(O)c1cccc(F)c1)NO (racemic)	3.99	13.3	3	–
O=C(CC(O)c1cccc(C(F)(F)F)c1)NO (racemic)	1.22	6.81	3	–
COc1ccc(C(O)CC(=O)NO)cc1 (racemic)	75.1	–	–	–
O=C(CC(O)c1ccc(OCc2ccccc2)cc1)NO (racemic)	61.5	–	–	–
O=C(CC(O)c1ccc(Cl)cc1)NO (racemic)	3.39	–	–	–
O=C(CC(O)c1ccc(F)cc1)NO (racemic)	8.01	–	–	–
O=C(CC(O)c1ccc(C(F)(F)F)cc1)NO (racemic)	7.89	–	–	–
CN(C)c1ccc(C(O)CC(=O)NO)cc1 (racemic)	7.13	–	–	–
O=C(CC(O)c1cccc(Cl)c1Cl)NO (racemic)	0.23	0.91	4	Ki [5]: 0.045 µM
O=C(CC(O)c1ccc(Cl)c(Cl)c1)NO (racemic)	0.37	1.42	3	–
O=C(CC(O)c1cc(Cl)ccc1O)NO (racemic)	1.28	11.3	8.8	–
COc1ccc(F)cc1C(O)CC(=O)NO (racemic)	11	–	–	–
O=C(CC(O)c1cc(Cl)cc(Cl)c1O)NO (racemic)	1.04	8.9	3	–
CC(=O)NO [ACETOHYDROXAMIC ACID]	27.6	110	–	–
O=c1c(O)c(-c2ccc(O)c(O)c2)oc2cc(O)cc(O)c12 [QUERCETIN]	–	–	–	IC50 [6]: 11.2 µM
